Experimental data taken from ChEMBL document CHEMBL4373727, “Thienopyrimidinone Derivatives That Inhibit Bacterial tRNA (Guanine37-N1)-Methyltransferase (TrmD) by Restructuring the Active Site with a Tyrosine-Flipping Mechanism” (J Med Chem, 2019).
Active and inactive are the calls of the source. The rule behind the calls is not given here.

Experiments:
[1] = molecular target: T1, tRNA (guanine-N(1)-)-methyltransferase (Pseudomonas aeruginosa (strain ATCC 15692 / DSM 22644 / CIP 104116 / JCM14847 / LMG 12228 / 1C / PRS 101 / PAO1), UniProt Q9HXQ1); assay: Inhibition of Pseudomonas aeruginosa tRNA (guanine(37)-N1)-methyltransferase (Leu5 to Asp25 residues) expressed in Escherichia coli BL21 Rosetta (DE3) assessed as reduction in S-adenosyl-L-homocysteine production preincubated for 15 mins followed by 4.5 uM of tRNALeu(CAG) substrate and SAM addition and measured after 45 mins by MTase-Glo assay
T1 sequence (Q9HXQ1 whole entry): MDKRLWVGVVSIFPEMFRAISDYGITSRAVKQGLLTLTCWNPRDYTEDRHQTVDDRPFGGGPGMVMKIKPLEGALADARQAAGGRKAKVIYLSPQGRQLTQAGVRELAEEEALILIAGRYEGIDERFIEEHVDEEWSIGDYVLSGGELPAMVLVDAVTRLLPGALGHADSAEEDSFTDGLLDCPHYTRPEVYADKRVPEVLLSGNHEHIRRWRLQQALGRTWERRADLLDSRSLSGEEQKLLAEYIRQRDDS
Procedure, shortened: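 tRNA competition: same MTase-Glo assay with 8 nM PaTrmD and 2 μM SAM, 15 min preincubation and 45 min reaction at 37 °C. tRNALeu(CAG) at 1.5, 4.5 or 15 μM. IC50 from dose–response curves, duplicate data points.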

[2] = molecular target: T1, tRNA (guanine-N(1)-)-methyltransferase; assay: Binding affinity to Pseudomonas aeruginosa tRNA (guanine(37)-N1)-methyltransferase (Leu5 to Asp25 residues) expressed in Escherichia coli BL21 (DE3) Rosetta T1R cells by surface plasmon resonance assay
Procedure, shortened: (§1)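 SPR at 25 °C. His-tagged TrmD (50 μg/mL) captured on an anti-His antibody surface (about 2200 RU), with a blank reference cell. Buffer: 50 mM Tris-HCl pH 8, 150 mM NaCl, 1 mM MgCl2, 1 mM DTT, 0.05% Tween-20. Analyte in 2-fold dilutions, injected lowest to highest at 30 μL/min, 30 s contact, 240 s dissociation. KD from steady-state affinity fit.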

[3] = molecular target: T2, tRNA (guanine-N(1)-)-methyltransferase (Mycobacterium tuberculosis (strain ATCC 25618 / H37Rv), UniProt P9WFY7); assay: Binding affinity to full length Mycobacterium tuberculosis tRNA (guanine(37)-N1)-methyltransferase expressed in Escherichia coli BL21 (DE3) by surface plasmon resonance assay; procedure, shortened: as §1
T2 sequence (P9WFY7 whole entry): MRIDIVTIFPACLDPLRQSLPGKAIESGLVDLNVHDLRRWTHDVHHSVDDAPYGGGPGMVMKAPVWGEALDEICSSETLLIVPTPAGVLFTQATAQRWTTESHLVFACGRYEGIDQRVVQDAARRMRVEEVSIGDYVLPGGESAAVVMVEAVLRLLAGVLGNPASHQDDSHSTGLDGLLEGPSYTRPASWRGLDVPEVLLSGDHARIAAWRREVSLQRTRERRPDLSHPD

[4] = molecular target: T3, tRNA (guanine-N(1)-)-methyltransferase (Staphylococcus aureus (strain NCTC 8325 / PS 47), UniProt Q2FZ43); assay: Binding affinity to full length Staphylococcus aureus tRNA (guanine(37)-N1)-methyltransferase expressed in Escherichia coli BL21 (DE3) by surface plasmon resonance assay; procedure, shortened: as §1
T3 sequence (Q2FZ43 whole entry): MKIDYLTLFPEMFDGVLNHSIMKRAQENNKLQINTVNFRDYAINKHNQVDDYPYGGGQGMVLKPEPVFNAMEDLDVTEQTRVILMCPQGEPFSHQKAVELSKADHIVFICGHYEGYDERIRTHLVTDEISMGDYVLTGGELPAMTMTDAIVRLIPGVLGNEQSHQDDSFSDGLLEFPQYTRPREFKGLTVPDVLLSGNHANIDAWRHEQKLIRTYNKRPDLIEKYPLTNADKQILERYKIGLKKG

[5] = molecular target: T4, tRNA (guanine-N(1)-)-methyltransferase (Pseudomonas aeruginosa (strain ATCC 15692 / DSM 22644 / CIP 104116 / JCM14847 / LMG 12228 / 1C / PRS 101 / PAO1)) (UniProt Q9HXQ1); assay: Binding affinity to Pseudomonas aeruginosa tRNA (guanine(37)-N1)-methyltransferase (Leu5 to Asp25 residues) expressed in Escherichia coli BL21 (DE3) Rosetta T1R cells assessed as association rate constant by surface plasmon resonance assay; procedure, shortened: as §1
T4 sequence (whole entry): T1 sequence (Q9HXQ1 whole entry)

[6] = molecular target: T5, tRNA (guanine-N(1)-)-methyltransferase (Mycobacterium tuberculosis (strain ATCC 25618 / H37Rv)) (UniProt P9WFY7); assay: Binding affinity to full length Mycobacterium tuberculosis tRNA (guanine(37)-N1)-methyltransferase expressed in Escherichia coli BL21 (DE3) assessed as association rate constant by surface plasmon resonance assay; procedure, shortened: as §1
T5 sequence (whole entry): T2 sequence (P9WFY7 whole entry)

[7] = molecular target: T6, tRNA (guanine-N(1)-)-methyltransferase (Staphylococcus aureus (strain NCTC 8325 / PS 47)) (UniProt Q2FZ43); assay: Binding affinity to full length Staphylococcus aureus tRNA (guanine(37)-N1)-methyltransferase expressed in Escherichia coli BL21 (DE3) assessed as association rate constant by surface plasmon resonance assay; procedure, shortened: as §1
T6 sequence (whole entry): T3 sequence (Q2FZ43 whole entry)

[8] = molecular target: T5, tRNA (guanine-N(1)-)-methyltransferase (Mycobacterium tuberculosis (strain ATCC 25618 / H37Rv)); assay: Binding affinity to full length Mycobacterium tuberculosis tRNA (guanine(37)-N1)-methyltransferase expressed in Escherichia coli BL21 (DE3) assessed as dissociation rate constant by surface plasmon resonance assay; procedure, shortened: as §1
[9] = molecular target: T6, tRNA (guanine-N(1)-)-methyltransferase (Staphylococcus aureus (strain NCTC 8325 / PS 47)); assay: Binding affinity to full length Staphylococcus aureus tRNA (guanine(37)-N1)-methyltransferase expressed in Escherichia coli BL21 (DE3) assessed as dissociation rate constant by surface plasmon resonance assay; procedure, shortened: as §1
[10] = molecular target: T4, tRNA (guanine-N(1)-)-methyltransferase (Pseudomonas aeruginosa (strain ATCC 15692 / DSM 22644 / CIP 104116 / JCM14847 / LMG 12228 / 1C / PRS 101 / PAO1)); assay: Binding affinity to Pseudomonas aeruginosa tRNA (guanine(37)-N1)-methyltransferase (Leu5 to Asp25 residues) expressed in Escherichia coli BL21 (DE3) Rosetta T1R cells assessed as thermal stabilization of protein by measuring change in melting temperature at 0.1 mM by SYPRO orange based thermal shift assay
Procedure, shortened: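 Thermal shift: 4 μM TrmD with 5× SYPRO Orange and ligand in 50 mM Tris-HCl pH 8, 150 mM NaCl, 1 mM MgCl2, 1 mM DTT, 0.05% Tween-20. Buffer-only control. Heated from 25 to 95 °C in a real-time PCR instrument, and Tm taken as the unfolding midpoint. Ligand levels: SAH 2 mM, inhibitors 0.1 mM.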

Staphylococcus aureus = assay: Antibacterial activity against methicillin-resistant Staphylococcus aureus ATCC 43300 at 100 uM incubated for 24 hrs; assay type: functional, organism-based
Procedure, shortened: (§2)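 Single-concentration growth screen: 100 μM test compound with log-phase bacteria at about 5×10^5 cells/mL. Incubation 24 h at 37 °C. Growth read by OD600 and given as percent of untreated control. MRSA was grown in cation-adjusted Mueller–Hinton broth. M. smegmatis was grown in complete Middlebrook 7H9. Ampicillin and kanamycin served as positive controls.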

Enterococcus faecalis = assay: Antibacterial activity against Enterococcus faecalis ATCC 51299 at 100 uM incubated for 24 hrs; assay type: functional, organism-based
Procedure, shortened: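 Single-concentration screen in brain heart infusion broth. Log-phase cells at ~5×10^5 cells/mL were grown with 100 μM compound for 24 h at 37 °C. Growth was read as OD600 and expressed as a percentage of untreated wells. DMSO and blank controls were included.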

[11] = system: Mycolicibacterium smegmatis; assay: Antibacterial activity against Mycolicibacterium smegmatis MC2 155 at 100 uM incubated for 24 hrs; assay type: functional, organism-based; procedure, shortened: as §2
[12] = system: Mycobacterium tuberculosis; assay: Antibacterial activity against Mycobacterium tuberculosis ATCC 27294 at 100 uM incubated for 7 days; assay type: functional, organism-based

| Compound | IC50 [1] [nM] | Kd [2] [nM] | Kd [3] [nM] | Kd [4] [nM] | Ka [5] [M⁻¹ s⁻¹] | Ka [6] [M⁻¹ s⁻¹] | Ka [7] [M⁻¹ s⁻¹] | Kdiss [8] [s⁻¹] | Kdiss [9] [s⁻¹] | ΔTm [10] [°C] | Activity (Staphylococcus aureus) | Activity (Enterococcus faecalis) | Activity [11] | Activity [12] |
| --- | --- | --- | --- | --- | --- | --- | --- | --- | --- | --- | --- | --- | --- | --- |
| CCCCCCCCNCc1ccc(CNC(=O)c2csc3nc[nH]c(=O)c23)cc1 | 60 | 1.6 | 190 | 3100 | 1.35e+07 | 645000 | 2.94e+06 | 0.12 | 9.15 | 12 | Active | Active | Active | Active |
| NC1CCN(Cc2ccc(CNC(=O)c3csc4nc[nH]c(=O)c34)cc2)CC1 | 330 | 91 | 10400 | 27500 | 128000 | 20100 | 59900 | 0.209 | 1.65 | 4 to 29 | inactive | inactive | inactive | inactive |
